Source: PubChem BioAssay
Activity calls are given as the source filed them.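 How the source made its calls, unless noted: active means viability at or under a set limit in both replicates, limit being median viability minus 3 SD (cut at about 48% in these data, passing the limit was not always enough); inconclusive means at or under the limit in just one replicate; inactive means at or above the limit in both replicates.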 Peptide text beside a SMILES is read from it. * marks the point of attachment. Boc = CC(C)(C)OC(=O)*

Key:
[1] = Her2 expression decrease, cell viability multiplex – SKBR3 breast tumor cells, AlphaScreen, ATP viability, primary screen (AID 461;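 active means Her2 level under about 52% in both replicate screens, with viability over 70% of control, limit read from the data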;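 on Her2 level: lower value means less Her2 protein in the cells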;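 on viability: percent of carrier control wells set as 100% viability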); details: SKBR3 Her2 protein level, 18-24 h, measured here: SKBR3 viability, ATP luminescence, at 10 µM
[2] = molecular target: Receptor tyrosine-protein kinase erbB-2 (Homo sapiens) (UniProt P04626); experiment: as above; details: 18-24 h, at 10 µM, stronger effect = lower value
[3] = reduced viability of SK-BR-3 breast cancer cells – cell-based, 24 h, human, pilot screen (AID 572;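 active means viability at or below 10% of carrier control in both of two separate runs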;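 further: compound exposure lasted between 18 and 24 h rather than exactly 24 h; 100% = carrier-treated control wells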); details: SK-BR-3 viability, CellTiter-Glo luminescence, at 10 µM, stronger effect = lower value
[4] = HUVEC growth inhibition – cell-based, human, primary screen (AID 575;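 active means viability at or below 30% in both replicate assays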;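 further: 100% = median of untreated cell wells with 0.1% DMSO on each plate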); details: HUVEC proliferation, CellTiter-Glo luminescence, 72 h; at 10 µM; stronger effect = lower value
Summary of the method: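 Assay system: primary human umbilical vein endothelial cells / Buffer or medium: endothelial basal medium with 2% FBS plus growth supplements / Compound dosing: one dose, 10 µM final, 0.1% DMSO / Timing: 72 h treatment at 37 °C / Signal: CTG luminescence / Benchmarks: 32 DMSO-only cell-control wells (high), 32 MePR drug-control wells (low) per plate / Plate: collagen-coated 384-well format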

[5] = H69AR cell proliferation blockers – human, duplicate replicates, primary screen (AID 580); details: H69AR lung tumor cells viability, ATP luminescence, 72 h; at 10 µM; stronger effect = lower value;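 further: 100% = mean luminescence of untreated wells and 0% = no signal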
[6] = MRP1 drug-resistance reversers in H69AR cells – cell-based, doxorubicin co-treatment, pilot screen (AID 601;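 active means viability loss from added drug above about 55%, and viability with drug at most 40%, in both replicates, limit read from the data, passing the limit was not always enough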); details: CellTiter-Glo, 72 h, at 10 µM; for differential viability (reversal): stronger effect = higher value
[7] = yeast transport mutant growth inhibition pilot in 384-well plates, post-Golgi transport modulator project (AID 636; in the data active means inhibition above about 31%); details: absorbance 615 nm, about 18 h, stronger effect = higher value
[8] = growth suppression of yeast trafficking mutant, preliminary HTS, modulators of trafficking downstream of Golgi apparatus project, 1536-format plate, OD 615 nm (AID 637; in the data active means inhibition above about 30%); details: yeast transport mutant growth, absorbance 615 nm, 18 h; stronger effect = higher value
[9] = H69AR cells + 2 uM doxorubicin, measured here: viability with 2 uM doxorubicin, stronger effect = lower value
[10] = H69AR cells, compound alone cytotoxicity

Sequence of Receptor tyrosine-protein kinase erbB-2 (Homo sapiens) (P04626 whole entry, looked up): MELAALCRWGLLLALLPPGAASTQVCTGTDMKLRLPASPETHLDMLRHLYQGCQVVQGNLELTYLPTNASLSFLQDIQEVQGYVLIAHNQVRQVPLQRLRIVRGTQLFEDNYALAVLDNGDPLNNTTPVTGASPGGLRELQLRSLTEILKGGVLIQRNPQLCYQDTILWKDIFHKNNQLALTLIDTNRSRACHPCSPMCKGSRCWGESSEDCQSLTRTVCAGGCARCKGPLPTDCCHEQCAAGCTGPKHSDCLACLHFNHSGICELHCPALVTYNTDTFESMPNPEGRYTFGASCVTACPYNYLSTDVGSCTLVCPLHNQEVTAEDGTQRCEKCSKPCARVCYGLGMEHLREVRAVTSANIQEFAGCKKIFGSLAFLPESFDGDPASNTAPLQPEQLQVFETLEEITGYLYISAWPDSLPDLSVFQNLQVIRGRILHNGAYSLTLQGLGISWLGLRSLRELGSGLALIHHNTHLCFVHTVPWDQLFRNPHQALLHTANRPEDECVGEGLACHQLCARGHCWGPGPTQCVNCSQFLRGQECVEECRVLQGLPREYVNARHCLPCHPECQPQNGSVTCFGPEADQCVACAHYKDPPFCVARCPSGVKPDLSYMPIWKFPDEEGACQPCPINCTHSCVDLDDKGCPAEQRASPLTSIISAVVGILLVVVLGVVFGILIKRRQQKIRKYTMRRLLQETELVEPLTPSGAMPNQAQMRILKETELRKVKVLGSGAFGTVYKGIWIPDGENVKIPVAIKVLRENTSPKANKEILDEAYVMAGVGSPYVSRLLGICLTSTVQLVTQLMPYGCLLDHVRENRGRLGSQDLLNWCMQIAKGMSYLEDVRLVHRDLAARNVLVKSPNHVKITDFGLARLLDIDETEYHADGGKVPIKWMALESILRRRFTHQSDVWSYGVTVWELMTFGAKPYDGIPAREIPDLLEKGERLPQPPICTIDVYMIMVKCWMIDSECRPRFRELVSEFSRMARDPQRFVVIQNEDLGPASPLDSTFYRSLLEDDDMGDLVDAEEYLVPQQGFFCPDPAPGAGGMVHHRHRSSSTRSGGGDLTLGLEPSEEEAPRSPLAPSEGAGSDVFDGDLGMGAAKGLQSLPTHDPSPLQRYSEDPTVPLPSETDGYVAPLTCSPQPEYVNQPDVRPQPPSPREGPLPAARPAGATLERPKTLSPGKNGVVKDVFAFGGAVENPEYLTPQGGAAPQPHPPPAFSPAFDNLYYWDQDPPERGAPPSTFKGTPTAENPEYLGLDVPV

Structure (SMILES)	viability [1] [%]	Her2 level [2]	viability [3]	viability [4]	viability [5]	differential viability (reversal) ([6]; H69AR cells + 2 uM doxorubicin)	viability [6, 9] [%]	viability [6, 10] [%]	inhibition [7]	inhibition [8]
COCCN1CCN(c2c(C)c(C)nc3cc(-c4cccc(OC)c4)nn23)CC1	100	83.5% (inactive)	100% (inactive)	91.1% (inactive)	95.4% (inactive)	12.7% (inactive)	82.7	95.4	-5.45% (inactive)	-1.43% (inactive)
O=C(CNC(=O)c1ccccc1C(=O)O)c1ccccc1	128	79.5% (inactive)	128% (inactive)	100% (inactive)	90% (inactive)	7.15% (inactive)	82.8	90	2.6% (inactive)	-0.49% (inactive)
COc1ccc(NC(=O)CCc2nc(-c3ccccc3F)no2)cc1	115	99% (inactive)	115% (inactive)	91.9% (inactive)	93.6% (inactive)	4.53% (inactive)	89.1	93.6	-0.26% (inactive)	-0.66% (inactive)
COc1ccccc1N1C(=O)CC(Sc2nc(C)cc(C)n2)C1=O (stereo not given)	87	96.5% (inactive)	87% (inactive)	102% (inactive)	83.4% (inactive)	-9.3% (inactive)	92.7	83.4	-5.84% (inactive)	-7.21% (inactive)
CCOC(=O)N1CCC(N2CC34C=CC(O3)C(C(=O)O)C4C2=O)CC1 (stereo not given)	102	99.5% (inactive)	102% (inactive)	92.4% (inactive)	100% (inactive)	18.3% (inactive)	81.8	100	-3.73% (inactive)	-4.26% (inactive)
O=C(OCC(=O)c1cccs1)C1=COCCO1	89	102% (inactive)	89% (inactive)	91.6% (inactive)	89.1% (inactive)	1.52% (inactive)	87.6	89.1	-0.38% (inactive)	-1% (inactive)
COc1ccc(-n2c(=O)c3c4c(sc3n3c(C)nnc23)CCCC4)cc1	78.5	94% (inactive)	78.5% (inactive)	101% (inactive)	96.5% (inactive)	15.6% (inactive)	80.9	96.5	0.13% (inactive)	-5.33% (inactive)
O=c1c2cc(N3CCOCC3)ccc2[nH]c(=S)n1CCCN1CCCCC1	83.5	93.5% (inactive)	83.5% (inactive)	84.9% (inactive)	95.9% (inactive)	4.74% (inactive)	91.2	95.9	-4.59% (inactive)	-8.36% (inactive)
CCOC(=O)C(NC(=O)OC(C)C)(Nc1nccs1)C(F)(F)F (stereo not given)	89.5	96.5% (inactive)	89.5% (inactive)	103% (inactive)	110% (inactive)	12% (inactive)	97.6	110	-4.29% (inactive)	4.44% (inactive)
CC(=O)c1c(C)oc2ccc(NS(=O)(=O)c3ccc(O)c(C(=O)O)c3)cc12	92	78.5% (inactive)	92% (inactive)	105% (inactive)	94% (inactive)	3.09% (inactive)	90.9	94	-6.22% (inactive)	0.79% (inactive)
Cc1cc2ncc(C(=O)Nc3ccccc3)c(C)n2n1	94	94% (inactive)	94% (inactive)	124% (inactive)	99.5% (inactive)	12.7% (inactive)	86.8	99.5	-4.34% (inactive)	-0.48% (inactive)
COc1cccc(CNC(=O)CCn2c(=O)oc3ccccc32)c1	77.5	94.5% (inactive)	77.5% (inactive)	94.7% (inactive)	86.4% (inactive)	-3.03% (inactive)	89.4	86.4	-5.92% (inactive)	-1.82% (inactive)
Cc1nc(SCC(=O)N2CCC(C(N)=O)CC2)n[nH]1	94.5	108% (inactive)	94.5% (inactive)	109% (inactive)	95.5% (inactive)	3.98% (inactive)	91.6	95.5	-6.32% (inactive)	1.45% (inactive)
O=C(CCSc1nc(-c2ccco2)cc(C(F)(F)F)n1)Nc1ccc2c(c1)OCO2	83	94.5% (inactive)	83% (inactive)	56.3% (inactive)	78.4% (inactive)	-10.1% (inactive)	88.5	78.4	-7.47% (inactive)	3.81% (inactive)
CCOc1ccc(S(=O)(=O)n2nc(C)cc2C)c2ccccc12	83.5	89.5% (inactive)	83.5% (inactive)	71.2% (inactive)	79.7% (inactive)	2.17% (inactive)	77.6	79.7	-1.03% (inactive)	2% (inactive)
CC(C)CC(NC(=O)OC(C)(C)C)C(=O)NC(C(=O)NC(C)C(N)=O)C(C)C (stereo not drawn) (Boc-Leu-Val-Ala-NH2; configuration not given here)	102	107% (inactive)	102% (inactive)	94.2% (inactive)	112% (inactive)	19.3% (inactive)	93	112	-4.27% (inactive)	-3.23% (inactive)
CN(C)CCCN1C(=O)C(=O)/C(=C(/O)c2ccncc2)C1c1cccc(Br)c1 (stereo not given)	90.5	97% (inactive)	90.5% (inactive)	118% (inactive)	94.5% (inactive)	5.26% (inactive)	89.3	94.5	-2.93% (inactive)	-5.9% (inactive)
COC(=O)c1ccc(COc2ncnc3c(Cl)cc(Cl)cc23)o1	102	100% (inactive)	102% (inactive)	95.4% (inactive)	85.9% (inactive)	18.5% (inactive)	67.4	85.9	-8.16% (inactive)	-2.73% (inactive)
CC1N=C2c3ccccc3N=C(SCc3cc(=O)n4cc(Cl)ccc4n3)N2C1=O (stereo not given)	78.5	92.5% (inactive)	78.5% (inactive)	79.4% (inactive)	76.1% (inactive)	-9.46% (inactive)	85.6	76.1	-4.87% (inactive)	-0.48% (inactive)
Cc1[nH]c(=O)[nH]c(=O)c1S(=O)(=O)N(C)Cc1ccccc1	108	106% (inactive)	108% (inactive)	96.2% (inactive)	105% (inactive)	12.3% (inactive)	92.5	105	-0.66% (inactive)	-4.6% (inactive)
NC(=O)CSc1nnc(-c2cnccn2)n1-c1ccccc1	114	97% (inactive)	114% (inactive)	103% (inactive)	89.8% (inactive)	7.27% (inactive)	82.5	89.8	-5.07% (inactive)	1.13% (inactive)
CCCc1cn(S(=O)(=O)c2ccc(OC)cc2OC)nc1N	98	84.5% (inactive)	98% (inactive)	92.8% (inactive)	92.4% (inactive)	3.72% (inactive)	88.7	92.4	-7.2% (inactive)	0% (inactive)
CCOC(=O)c1ccc(NS(=O)(=O)c2cccc3nsnc23)cc1	90.5	106% (inactive)	90.5% (inactive)	113% (inactive)	95.9% (inactive)	-3.26% (inactive)	99.1	95.9	1.2% (inactive)	2.22% (inactive)
Cc1cccc(Nc2nc3c(c(=O)n(C)c(=O)n3C)n2Cc2ccccc2)c1	122	87% (inactive)	122% (inactive)	93.2% (inactive)	96.6% (inactive)	-0.855% (inactive)	97.5	96.6	-4.32% (inactive)	2.86% (inactive)
C=CCNC(=O)CSc1ccc(Cl)cc1	88.5	106% (inactive)	88.5% (inactive)	109% (inactive)	81.4% (inactive)	-7.45% (inactive)	88.8	81.4	-4.21% (inactive)	3.11% (inactive)
CCCn1nnnc1SCC(=O)c1ccc2c(c1)OCCO2	90	108% (inactive)	90% (inactive)	110% (inactive)	106% (inactive)	13.4% (inactive)	92.8	106	2.67% (inactive)	10.7% (inactive)
CCOC(=O)c1ccc(COC(=O)CCc2nc3ccccc3[nH]c2=O)o1	92	96.5% (inactive)	92% (inactive)	100% (inactive)	92.1% (inactive)	-4.18% (inactive)	96.2	92.1	-1.32% (inactive)	5.08% (inactive)
COc1ccc(C(N)=O)cc1N	77.5	116% (inactive)	77.5% (inactive)	105% (inactive)	94.6% (inactive)	-1.72% (inactive)	96.3	94.6	4.81% (inactive)	18% (inactive)
